For assay [1], the target named is T1, Delta-type opioid receptor (Mus musculus, UniProt P32300). Nature of the assay: Antagonist activity at delta opioid receptor in electrically stimulated-mouse vas deferens. The assay is classed as functional, tissue-based. Particulars: read-out: pA2 (converted). The essentials: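 Mouse vas deferens in organ bath with physiological salt buffer, pH 7.5, electrically stimulated. Antagonism measured against the delta agonist deltorphin-II and expressed as pA2 derived by Schild plot.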
T1 sequence (P32300 whole entry): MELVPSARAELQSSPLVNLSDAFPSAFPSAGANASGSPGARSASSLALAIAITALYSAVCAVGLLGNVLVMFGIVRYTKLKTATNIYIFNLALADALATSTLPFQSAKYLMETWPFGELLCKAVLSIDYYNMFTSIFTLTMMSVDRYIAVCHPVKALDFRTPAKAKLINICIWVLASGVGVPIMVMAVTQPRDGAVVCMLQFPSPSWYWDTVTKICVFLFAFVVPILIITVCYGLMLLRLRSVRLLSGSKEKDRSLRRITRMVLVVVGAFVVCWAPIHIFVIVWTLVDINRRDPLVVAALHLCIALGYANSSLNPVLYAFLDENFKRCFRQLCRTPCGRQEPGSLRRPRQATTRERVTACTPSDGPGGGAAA

The species entered for another assay is Rattus norvegicus. Nature of the assay: Ratio of Ki for mu opioid receptor to delta opioid receptor in Sprague-Dawley rat brain P2 synaptosomal membrane. The method in brief: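 Ratio of Ki values from rat brain P2 synaptosome competition binding (2.5 h, 23 °C, equilibrium; filtration on polyethylenimine-treated GFC filters). Ki by Cheng-Prusoff from duplicate assays at five to eight doses, 3–5 independent preparations.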

The target in assay [2] is Mu-type opioid receptor (Cavia porcellus, UniProt P97266). Nature of the assay: Agonist activity at mu opioid receptor in Hartley guinea pig assessed as inhibition of electrically evoked-contraction. The assay is classed as functional. The method in brief: (§1)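 Isolated tissue: single mouse vas deferens (delta) or myenteric plexus longitudinal muscle strips, 2–3 cm, from small intestine of male Hartley guinea pigs (mu), in organ baths with balanced salt solution, pH 7.5. Inhibition of electrically evoked contraction; IC50 (nM) from dose-response curves, mean ± SE of five or six separate assays.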
Mu-type opioid receptor (Cavia porcellus, UniProt P97266), sequence (P97266 whole entry): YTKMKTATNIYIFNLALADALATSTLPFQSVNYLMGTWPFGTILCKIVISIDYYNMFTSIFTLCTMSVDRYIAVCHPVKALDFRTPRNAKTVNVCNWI

Assay [3] deals with Delta-type opioid receptor (Rattus norvegicus, UniProt P33533). Description: Displacement of [3H]deltorphin2 from delta opioid receptor in Sprague-Dawley rat brain P2 synaptosomal membrane. The method in brief:
(§2)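 Competition binding on rat brain P2 synaptosomes, preincubated to strip endogenous opioids and stored at −80 °C in buffered 20% glycerol. Equilibrium 2.5 h at 23 °C. Separation on GFC filters presoaked in 0.1% polyethylenimine, washed three times with ice-cold buffered BSA. Duplicates, five to eight doses, 3–5 independent membrane preparations; Ki by Cheng-Prusoff, mean ± SE.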

Assay [4] deals with Mu-type opioid receptor (Rattus norvegicus, UniProt P33535). Description: Displacement of [3H]DAMGO from mu opioid receptor in Sprague-Dawley rat brain P2 synaptosomal membrane. The method in brief: as §2
Mu-type opioid receptor (Rattus norvegicus, UniProt P33535), sequence (P33535 whole entry): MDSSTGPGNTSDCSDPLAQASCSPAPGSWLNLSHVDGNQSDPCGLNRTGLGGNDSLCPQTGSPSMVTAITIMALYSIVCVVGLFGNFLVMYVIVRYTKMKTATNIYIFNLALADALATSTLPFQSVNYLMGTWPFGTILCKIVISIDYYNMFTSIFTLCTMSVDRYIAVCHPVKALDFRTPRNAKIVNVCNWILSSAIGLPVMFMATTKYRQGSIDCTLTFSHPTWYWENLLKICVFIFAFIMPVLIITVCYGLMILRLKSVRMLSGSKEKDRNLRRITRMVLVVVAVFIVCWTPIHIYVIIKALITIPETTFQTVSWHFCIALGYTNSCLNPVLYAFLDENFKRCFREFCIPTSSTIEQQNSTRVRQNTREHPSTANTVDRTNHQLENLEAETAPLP
(Loss of bound radioactivity is the signal in a displacement assay; it reports binding, not function.)

Assay [5] deals with T1, Delta-type opioid receptor. Nature of the assay: Agonist activity at delta opioid receptor in mouse vas deferens assessed as inhibition of electrically evoked-contraction. Format: functional, tissue-based. The essentials:
as §1

SMILES strings stand for the structures. pIC50, pKi: −log10 of the molar value. Square brackets hold non-standard residues; d marks the D form. Peptide text beside a SMILES is read from it. * marks the point of attachment. Dmt = Cc1cc(O)cc(C)c1C[C@H](N)C(=O)O; Tic = O=C(O)[C@@H]1Cc2ccccc2CN1; Cbz = O=C(OCc1ccccc1)*

Delta-type opioid receptor (Rattus norvegicus, UniProt P33533), sequence (P33533 whole entry): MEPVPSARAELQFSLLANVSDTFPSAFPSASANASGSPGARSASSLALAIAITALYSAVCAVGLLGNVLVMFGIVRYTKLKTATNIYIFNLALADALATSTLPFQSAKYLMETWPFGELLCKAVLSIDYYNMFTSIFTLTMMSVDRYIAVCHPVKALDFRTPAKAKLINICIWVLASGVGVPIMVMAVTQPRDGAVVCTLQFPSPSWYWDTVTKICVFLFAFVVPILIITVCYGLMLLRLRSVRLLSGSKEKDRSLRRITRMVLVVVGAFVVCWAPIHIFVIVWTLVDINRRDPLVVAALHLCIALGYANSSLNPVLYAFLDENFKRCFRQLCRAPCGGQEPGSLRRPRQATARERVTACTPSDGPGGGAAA

Usually pIC50 stands for the IC50 on a negative log10 scale, so that one unit is a factor of ten. The term pKi denotes the Ki on a negative log10 scale, so that one unit is a factor of ten. High values mean a low Ki, low ones a high Ki. `Cc1cc(O)cc(C)c1C[C@H](N)C(=O)N1Cc2ccccc2C[C@@H]1C(=O)NCCCC[C@H](NC(=O)c1ccc(F)cc1)C(=O)O`: in assay [1], the Kb is 5.62 nM. For the same compound, the Ratio Ki in the assay listed under Rattus norvegicus was 240. In addition, the pIC50 at Mu-type opioid receptor [2] was 5.72. Further, the pKi was 9.76 in assay [3] and 7.39 at Mu-type opioid receptor [4].
Take `Cc1cc(O)cc(C)c1C[C@H](N)C(=O)N1Cc2ccccc2C[C@H]1C(=O)N[C@@H](Cc1ccccc1)C(=O)N[C@@H](CCCCNC(=O)OCc1ccccc1)C(=O)O` (H-[Dmt][Tic]FK(Cbz)-OH): the pIC50 on Mu-type opioid receptor [2] was less than 5.00. Also, the results for the pKi (in assay [3]; on Mu-type opioid receptor [4]) were 10.72 and 8.56, respectively.
For the compound `Cc1cc(O)cc(C)c1C[C@H](N)C(=O)N1Cc2ccccc2C[C@H]1C(=O)N[C@@H](Cc1ccccc1)C(=O)N[C@@H](CCCCNC(=O)c1ccc(F)cc1)C(=O)O`, the pIC50 in assay [5] was 5.29; on Mu-type opioid receptor [2] it was 7.30. Moreover, the Kb in assay [1] was 0.355 nM. Moreover, the pKi was 9.61 in assay [3] and 7.88 on Mu-type opioid receptor [4].
In the case of `Cc1cc(O)cc(O)c1C[C@H](N)C(=O)N1Cc2ccccc2C[C@@H]1C(=O)N[C@@H](Cc1ccccc1)C(=O)N[C@@H](CCCCNC(=O)OCc1ccccc1)C(=O)O`, the Ratio Ki in the assay filed under Rattus norvegicus amounted to 145.
As for `Cc1cc(O)cc(C)c1C[C@H](N)C(=O)N1Cc2ccccc2C[C@@H]1C(=O)N[C@@H](Cc1ccccc1)C(=O)N[C@@H](CCCCNC(=O)c1ccc(F)cc1)C(=O)O`, in the assay listed under Rattus norvegicus, the Ratio Ki was determined as 53.
